In the library only some 1.1% were active in any assay of this set; here they are far more common.
aDG glyco act: alpha-DG glycosylation activation; Pro5-aDG cells, alpha-DG glycosylation AlphaScreen (IIH6); 0% Pro5, 100% B10-LARGE cell signal; AID 624168; 360,000 compounds, 0.22% hits; activation, % at 10 µM;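 active = activation of at least 8% versus controls, or a plate z-score of at least 8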;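 also: Pro5 are CHO cells carrying HIG-tagged alpha-DG that lacks glycosylation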
T cell modulator: T cell immune modulators affecting CD8 T cell-vesicle binding; 2C CD8+ T cell-vesicle binding, flow cytometry; active compounds read low; response (vesicle binding), % at 7 µM; 330,000 compounds, 0.068% hits; AID 2052;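 active = response, share of CD8 T cells binding vesicles, and their 90th percentile fluorescence all below set limits, cut at about 80% in these data, passing the limit was not always enough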;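 also: values below 100% mean blocked vesicle binding to the CD8+ T cells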
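Read-out – percent CD8+ FL2 mean versus row control · System – murine 2C transgenic CD8+ T lymphocytes · Times – 1.5 h cell–vesicle binding at 37 °C, then 20 min icy labelling · Control set – naked vesicles low, QL9 vesicles with vehicle high · Detection – cytometric PE anti-B7-1 and Alexa647 anti-CD8 signals after 1% paraformaldehyde fixation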
GRK2 aptamer HTS: human GRK2 inhibition via aptamer displacement; P25098; bead flow cytometry, FAM-aptamer displacement from GRK2; inhibition of aptamer binding, % at 10 µM; 330,000 compounds, 0.59% hits; AID 488847;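 active = inhibition of aptamer binding above 40%, roughly 3 SD of noise, on plates passing a quality check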;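 also: median bead fluorescence of bound FAM aptamer so fluorescent compounds give negative values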
Target sequence (P25098 whole entry, looked up): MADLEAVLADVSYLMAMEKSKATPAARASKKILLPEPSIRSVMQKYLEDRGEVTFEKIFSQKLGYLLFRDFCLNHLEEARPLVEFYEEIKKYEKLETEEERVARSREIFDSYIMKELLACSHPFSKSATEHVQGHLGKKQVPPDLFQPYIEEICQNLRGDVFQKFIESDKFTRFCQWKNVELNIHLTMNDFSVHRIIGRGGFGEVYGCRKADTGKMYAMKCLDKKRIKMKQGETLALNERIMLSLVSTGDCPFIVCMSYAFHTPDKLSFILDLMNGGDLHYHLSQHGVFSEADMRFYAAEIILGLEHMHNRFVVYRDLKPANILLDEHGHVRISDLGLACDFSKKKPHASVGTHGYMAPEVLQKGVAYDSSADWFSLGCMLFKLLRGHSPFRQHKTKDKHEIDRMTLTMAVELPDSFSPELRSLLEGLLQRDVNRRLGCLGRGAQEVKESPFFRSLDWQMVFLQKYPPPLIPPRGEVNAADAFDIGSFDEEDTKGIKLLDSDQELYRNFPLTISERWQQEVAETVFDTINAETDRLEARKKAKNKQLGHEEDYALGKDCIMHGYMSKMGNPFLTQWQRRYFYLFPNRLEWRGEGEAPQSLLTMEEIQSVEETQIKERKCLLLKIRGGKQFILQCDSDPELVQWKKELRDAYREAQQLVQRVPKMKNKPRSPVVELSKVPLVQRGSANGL
procasp3 activ: activates human procaspase-3; recombinant procaspase-3 D3A, Ac-DEVD-pNA absorbance 405 nm; activation, % at 8.5 µM; 330,000 compounds, 0.11% hits; AID 463141;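 active = activation above the mean of all tested compounds plus 3 SD, cut at about 21% in these data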;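 also: 0% = DMSO alone and 100% = DMSO wells spiked with extra 5 µM PC-3 D3A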
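Assay system: Autoprocessing-dead procaspase-3 D3A mutant enzyme; also added: Ac-DEVD-pNA; doses: one concentration, 8.5 µM nominal, 0.8% DMSO; times: 1 h compound preincubation, 2 h substrate hydrolysis at 25 °C; technique: 405 nm absorbance of p-nitroaniline, reads at 0 and 120 min; measure: % activation between DMSO and enzyme-spiked controls; repeats: single replicate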
procasp7 counter: counter-screen: procaspase-7 (human) activation | P55210 | recombinant procaspase-7, Ac-DEVD-pNA absorbance 405 nm; D23A/D198A/D206A triple mutant, cannot self-cleave; scale: DMSO 0, 5 µM enzyme 100 | activation, % at 8.5 µM | 330,000 compounds, 0.093% hits | AID 463210;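 active = percent activation above the screen-wide mean plus 3 SD, cut at about 25% in these data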
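signal = Epi-absorbance of released pNA at 405 nm, two timepoints | assay system = Uncleavable procaspase-7 mutant enzyme | reagent = Ac-DEVD-pNA substrate, 400 µM as added | times = 1 h enzyme–compound preincubation and 2 h substrate reaction, both 25 °C | benchmarks = low DMSO alone, high DMSO plus 5 µM PC-7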
CaV13 ICDI inh: Primary screen for inhibitors of IQ motif and Ca2+-dependent inactivation inhibitor domain binding in CACNA1D, Förster resonance energy transfer in living cells, …. 340,000 compounds, 0.098% hits. HEK cells, CFP/YFP FRET ICDI-IQ, plate reader, 10 min; percent FRET-ratio fall versus neutral wells. inhibition, % at 12.3 µM;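 active = mean replicate inhibition of at least 30% and at least 1% of replicates passing that level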;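 also: 0% = median of the neutral control wells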
Active calls of the source: *; i = inactive; . = no result shown; + = active, no number.

SMILES	aDG glyco act	T cell modulator	GRK2 aptamer HTS	procasp3 activ	procasp7 counter	CaV13 ICDI inh
C=CCSc1nc(-c2ccc(OC)cc2)c(C#N)c(=O)n1CC=C	0	.	.	.	.	.
N=c1n(CCN2CCCCC2)c2ccccc2n1CC(=O)c1ccc(Cl)c(Cl)c1	5.4*	0	0	0	-9	-6
CC(=O)c1cccc(-c2ccnc3c2CC(C(=O)NCc2ccc(F)c(F)c2)O3)c1 (stereo not drawn)	0	.	.	.	.	44*
CC1CCc2c(sc(NC(=O)Cn3nc(C(F)(F)F)c4c3CCCCC4)c2C#N)C1 (stereo not drawn)	0	0.0*	4	4	1	-9
O=C(Cc1cn(Cc2ccccc2)c2ccccc12)Nc1ccc(Nc2cccnc2)cc1	.	.	.	.	.	-4
O=C(N[C@@H](Cc1cccnc1)C(=O)N1CCC[C@H]1C(=O)NCc1ccccc1)c1ccccc1	.	.	.	.	.	-3
Cc1nn(-c2ccccc2)nc1C(=O)Nc1ccccc1C(=O)NCC1CC1	.	.	.	.	.	-5
O=C(NCc1cccnc1)c1cc(C2CCCCN2S(=O)(=O)Cc2ccccc2)on1 (stereo not drawn)	0	.	.	.	.	-12
COC(=O)c1cc(S(=O)(=O)NCC2CCN(C(=O)C(=O)c3cc4ccccc4o3)CC2)cs1	.	.	.	.	.	-11
COCCCn1c(=N)c(C(=O)NC2CCCCC2)cc2c(=O)n3ccccc3nc21	1	179	0	-18	-20	43*
CC(=O)C1=C(C)N(Cc2ccc(F)cc2)C(=S)NC1c1cccc(Cl)c1 (stereo not drawn)	.	.	.	.	.	-3
O=C(c1ccccc1F)N1CCc2ccccc21	0	0.0*	0	9	14	.
COC(=O)[C@]12C[C@H](CC(=O)N3CCN(C(=O)C4CC4)CC3)C(=O)N(Cc3ccc4c(c3)OCO4)C1=C[C@H](COCc1ccccc1)O[C@@H]2C	.	.	.	.	.	-9
Cc1ccc(CN=Cc2[nH]c3ccc(Br)c(Cl)c3c2O)cc1	3.9*	i	0	-3	-3	-8
O=C(c1cccc(N2C(=O)C3CC=CCC3C2=O)c1)N1CCN(c2ccccc2)CC1 (stereo not drawn)	0	369	4	-3	9	-6
CCOC(=O)c1c2ccc(OCC(=O)N/N=C/c3ccc(C)cc3)cc2n2ccccc12	0	494	0	-4	11	.
Cn1cccc1C(=O)NNC(=O)c1ccccc1Br	0	0.0*	4	3	6	-2
CCOc1ccc2nc(NCCCNS(=O)(=O)c3ccc(F)cc3)c(C#N)cc2c1	1	368	6	0	-4	33*
O=C(N[C@@H](Cc1cccnc1)C(=O)N1CCC[C@H]1C(=O)NCc1ccccc1)c1ccc(Cl)cc1Cl	.	.	.	.	.	-11
COc1cccc(CNC(=O)CN2C(=O)CCSc3ccc(S(=O)(=O)N4CCCC4)cc32)c1	0	398	4	-6	0	-7
Cc1cc(-n2c(=O)c(C#N)cc3c(=O)n4cccc(C)c4nc32)no1	0	661	3	-7	-6	43*
CCOc1ccccc1N1CCN(C(=O)c2ccc3nc(N)sc3c2)CC1	0	412	0	11	7	-7
CCOC1=NN(c2ncc(C(F)(F)F)cc2Cl)C(=O)C1	0	143	4	-1	9	34*
O=C(NC1=C(Nc2ccc(F)cc2)C(=O)c2ccccc2C1=O)c1ccc(Cl)cc1	5.4*	240	4	-4	-9	-5
Cc1oc(/N=C/c2ccc(O)cc2O)c(C#N)c1C	1	717	17	-7	-8	+
